Reference: ChEMBL document CHEMBL1938284, “Synthesis and biological activity of novel organoselenium derivatives targeting multiple kinases and capable of inhibiting cancer progression to metastases” (Eur J Med Chem, 2012)
pIC50: −log10 of the molar value. Active and inactive are the calls of the source. The calls are words filed in the database; no cut-off is given here.

Key:
[1] = biological target: T1, RAC-alpha serine/threonine-protein kinase (Homo sapiens, UniProt P31749); assay: Inhibition of AKT-1 at 1 uM
T1 sequence (P31749 whole entry): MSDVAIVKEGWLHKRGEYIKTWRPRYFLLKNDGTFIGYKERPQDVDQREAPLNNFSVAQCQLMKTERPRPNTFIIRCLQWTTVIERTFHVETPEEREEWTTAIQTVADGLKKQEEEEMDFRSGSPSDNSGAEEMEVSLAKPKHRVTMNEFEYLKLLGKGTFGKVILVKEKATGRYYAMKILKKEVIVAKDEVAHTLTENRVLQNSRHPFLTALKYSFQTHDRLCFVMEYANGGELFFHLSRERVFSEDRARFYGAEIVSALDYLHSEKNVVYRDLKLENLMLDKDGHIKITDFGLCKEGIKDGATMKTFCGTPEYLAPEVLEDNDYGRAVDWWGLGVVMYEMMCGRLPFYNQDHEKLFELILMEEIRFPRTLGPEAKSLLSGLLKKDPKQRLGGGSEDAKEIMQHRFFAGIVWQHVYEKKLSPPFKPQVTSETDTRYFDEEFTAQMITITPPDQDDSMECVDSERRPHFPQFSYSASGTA

[2] = biological target: Fibroblast growth factor receptor 1 (Homo sapiens) (UniProt P11362); assay: Inhibition of FGFR1 at 1 uM
Chain of Fibroblast growth factor receptor 1 (Homo sapiens) (P11362 22-822 limits assumed): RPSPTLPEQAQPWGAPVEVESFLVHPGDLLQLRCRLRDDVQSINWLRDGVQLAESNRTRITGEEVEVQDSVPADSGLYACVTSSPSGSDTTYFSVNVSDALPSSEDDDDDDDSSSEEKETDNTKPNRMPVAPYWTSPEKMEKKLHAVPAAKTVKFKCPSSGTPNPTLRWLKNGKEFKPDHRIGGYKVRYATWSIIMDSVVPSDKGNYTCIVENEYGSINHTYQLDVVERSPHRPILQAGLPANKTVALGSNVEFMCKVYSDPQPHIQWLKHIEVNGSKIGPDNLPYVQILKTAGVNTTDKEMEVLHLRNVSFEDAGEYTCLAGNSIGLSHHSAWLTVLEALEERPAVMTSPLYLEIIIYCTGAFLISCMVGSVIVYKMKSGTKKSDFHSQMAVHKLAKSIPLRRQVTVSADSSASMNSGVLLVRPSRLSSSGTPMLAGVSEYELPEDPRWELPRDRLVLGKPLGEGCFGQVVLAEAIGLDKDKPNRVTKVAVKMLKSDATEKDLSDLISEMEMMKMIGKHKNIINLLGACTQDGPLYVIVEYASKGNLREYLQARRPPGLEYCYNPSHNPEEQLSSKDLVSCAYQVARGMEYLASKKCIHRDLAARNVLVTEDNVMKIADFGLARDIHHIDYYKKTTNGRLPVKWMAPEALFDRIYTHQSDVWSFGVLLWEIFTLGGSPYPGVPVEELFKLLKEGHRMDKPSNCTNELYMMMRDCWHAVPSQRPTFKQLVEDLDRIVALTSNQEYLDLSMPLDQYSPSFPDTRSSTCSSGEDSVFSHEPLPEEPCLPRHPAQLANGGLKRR

[3] = biological target: Receptor-type tyrosine-protein kinase FLT3 (Homo sapiens) (UniProt P36888); assay: Inhibition of FLT3 at 1 uM
Chain of Receptor-type tyrosine-protein kinase FLT3 (Homo sapiens) (P36888 whole entry): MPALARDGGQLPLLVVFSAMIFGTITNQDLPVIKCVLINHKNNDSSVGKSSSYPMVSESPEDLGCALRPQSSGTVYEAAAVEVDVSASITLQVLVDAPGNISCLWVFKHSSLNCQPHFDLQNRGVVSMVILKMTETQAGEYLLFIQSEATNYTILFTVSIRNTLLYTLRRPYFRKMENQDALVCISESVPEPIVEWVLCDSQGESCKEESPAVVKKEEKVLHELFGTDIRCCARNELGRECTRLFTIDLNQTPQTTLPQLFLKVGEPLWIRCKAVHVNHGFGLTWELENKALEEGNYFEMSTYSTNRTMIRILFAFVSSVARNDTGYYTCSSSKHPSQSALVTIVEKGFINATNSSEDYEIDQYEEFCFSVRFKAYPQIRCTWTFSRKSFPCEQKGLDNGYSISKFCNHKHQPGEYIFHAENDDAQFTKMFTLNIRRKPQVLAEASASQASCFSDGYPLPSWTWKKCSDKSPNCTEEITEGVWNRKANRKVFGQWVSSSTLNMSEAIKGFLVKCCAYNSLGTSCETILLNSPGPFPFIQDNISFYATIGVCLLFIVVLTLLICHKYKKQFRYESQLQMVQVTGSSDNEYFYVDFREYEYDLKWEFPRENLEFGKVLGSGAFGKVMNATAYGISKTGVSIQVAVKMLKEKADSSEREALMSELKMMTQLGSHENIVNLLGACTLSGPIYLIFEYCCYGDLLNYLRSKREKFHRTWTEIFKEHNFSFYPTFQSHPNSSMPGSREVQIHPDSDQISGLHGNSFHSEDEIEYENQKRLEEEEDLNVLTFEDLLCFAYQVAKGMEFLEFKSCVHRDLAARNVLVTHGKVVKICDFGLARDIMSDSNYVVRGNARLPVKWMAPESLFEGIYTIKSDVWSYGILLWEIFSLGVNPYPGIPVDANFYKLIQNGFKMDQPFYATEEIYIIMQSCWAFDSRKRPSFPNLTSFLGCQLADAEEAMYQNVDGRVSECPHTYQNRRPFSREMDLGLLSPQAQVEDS

[4] = biological target: Platelet-derived growth factor receptor beta (Homo sapiens) (UniProt P09619); assay: Inhibition of PDGFRbeta at 1 uM
Chain of Platelet-derived growth factor receptor beta (Homo sapiens) (P09619 whole entry): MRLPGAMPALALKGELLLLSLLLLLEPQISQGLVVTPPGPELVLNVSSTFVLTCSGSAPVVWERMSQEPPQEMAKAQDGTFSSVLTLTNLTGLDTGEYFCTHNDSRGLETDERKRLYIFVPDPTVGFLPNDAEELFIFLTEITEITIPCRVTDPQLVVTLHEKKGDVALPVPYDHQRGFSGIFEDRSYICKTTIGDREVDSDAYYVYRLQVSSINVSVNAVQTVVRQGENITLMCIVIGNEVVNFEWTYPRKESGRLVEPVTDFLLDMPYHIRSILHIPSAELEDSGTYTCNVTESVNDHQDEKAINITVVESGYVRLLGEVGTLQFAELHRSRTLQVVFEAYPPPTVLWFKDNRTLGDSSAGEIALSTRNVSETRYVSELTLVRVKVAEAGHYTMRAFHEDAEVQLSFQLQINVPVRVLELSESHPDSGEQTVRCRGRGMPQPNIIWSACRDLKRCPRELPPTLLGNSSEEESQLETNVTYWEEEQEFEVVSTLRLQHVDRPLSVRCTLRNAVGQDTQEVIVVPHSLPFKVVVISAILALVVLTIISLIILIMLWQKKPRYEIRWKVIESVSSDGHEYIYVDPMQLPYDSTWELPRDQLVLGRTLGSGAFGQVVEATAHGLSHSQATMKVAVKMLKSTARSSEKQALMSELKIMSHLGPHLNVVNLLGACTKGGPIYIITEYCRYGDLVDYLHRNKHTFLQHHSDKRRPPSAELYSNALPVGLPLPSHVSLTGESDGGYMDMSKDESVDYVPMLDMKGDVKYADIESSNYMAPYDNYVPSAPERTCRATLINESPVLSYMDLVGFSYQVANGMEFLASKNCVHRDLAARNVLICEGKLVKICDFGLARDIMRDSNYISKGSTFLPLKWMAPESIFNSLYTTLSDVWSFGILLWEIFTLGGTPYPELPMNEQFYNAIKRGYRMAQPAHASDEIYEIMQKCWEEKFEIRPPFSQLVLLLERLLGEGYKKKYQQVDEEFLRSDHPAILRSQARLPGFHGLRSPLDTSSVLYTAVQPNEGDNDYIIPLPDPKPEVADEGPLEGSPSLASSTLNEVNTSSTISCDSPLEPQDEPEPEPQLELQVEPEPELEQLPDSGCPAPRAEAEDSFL

[5] = biological target: T2, Serine/threonine-protein kinase Sgk3 (Homo sapiens) (UniProt Q96BR1); assay: Inhibition of SGK3 at 1 uM
T2 sequence (whole entry): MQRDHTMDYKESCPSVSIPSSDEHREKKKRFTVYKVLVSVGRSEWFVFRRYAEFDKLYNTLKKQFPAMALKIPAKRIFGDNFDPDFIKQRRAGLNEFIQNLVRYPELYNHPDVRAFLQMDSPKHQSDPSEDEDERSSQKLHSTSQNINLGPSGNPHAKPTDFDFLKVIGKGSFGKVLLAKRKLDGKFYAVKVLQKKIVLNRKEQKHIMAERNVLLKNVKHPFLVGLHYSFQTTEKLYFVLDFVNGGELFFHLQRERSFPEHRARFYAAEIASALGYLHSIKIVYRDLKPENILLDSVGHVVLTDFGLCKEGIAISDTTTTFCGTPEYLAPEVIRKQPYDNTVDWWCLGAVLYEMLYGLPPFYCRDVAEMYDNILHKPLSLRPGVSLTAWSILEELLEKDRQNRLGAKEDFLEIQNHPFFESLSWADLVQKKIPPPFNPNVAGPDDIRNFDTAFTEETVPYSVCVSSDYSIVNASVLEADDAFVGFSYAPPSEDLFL

[6] = biological target: T1, RAC-alpha serine/threonine-protein kinase; assay: Inhibition of AKT-1
Focal adhesion kinase 1 [7] = biological target: T3, Focal adhesion kinase 1 (Homo sapiens, UniProt Q05397); assay: Inhibition of human recombinant full-length FAK using ATP and Poly Glu:Tyr as substrate after 4 hrs by luminescence analysis
Outline: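 Human recombinant full-length FAK incubated 4 h at room temperature in kinase buffer with ATP and Poly Glu:Tyr substrate, with or without compound at various concentrations.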
Target sequence in this assay (Q05397 whole entry): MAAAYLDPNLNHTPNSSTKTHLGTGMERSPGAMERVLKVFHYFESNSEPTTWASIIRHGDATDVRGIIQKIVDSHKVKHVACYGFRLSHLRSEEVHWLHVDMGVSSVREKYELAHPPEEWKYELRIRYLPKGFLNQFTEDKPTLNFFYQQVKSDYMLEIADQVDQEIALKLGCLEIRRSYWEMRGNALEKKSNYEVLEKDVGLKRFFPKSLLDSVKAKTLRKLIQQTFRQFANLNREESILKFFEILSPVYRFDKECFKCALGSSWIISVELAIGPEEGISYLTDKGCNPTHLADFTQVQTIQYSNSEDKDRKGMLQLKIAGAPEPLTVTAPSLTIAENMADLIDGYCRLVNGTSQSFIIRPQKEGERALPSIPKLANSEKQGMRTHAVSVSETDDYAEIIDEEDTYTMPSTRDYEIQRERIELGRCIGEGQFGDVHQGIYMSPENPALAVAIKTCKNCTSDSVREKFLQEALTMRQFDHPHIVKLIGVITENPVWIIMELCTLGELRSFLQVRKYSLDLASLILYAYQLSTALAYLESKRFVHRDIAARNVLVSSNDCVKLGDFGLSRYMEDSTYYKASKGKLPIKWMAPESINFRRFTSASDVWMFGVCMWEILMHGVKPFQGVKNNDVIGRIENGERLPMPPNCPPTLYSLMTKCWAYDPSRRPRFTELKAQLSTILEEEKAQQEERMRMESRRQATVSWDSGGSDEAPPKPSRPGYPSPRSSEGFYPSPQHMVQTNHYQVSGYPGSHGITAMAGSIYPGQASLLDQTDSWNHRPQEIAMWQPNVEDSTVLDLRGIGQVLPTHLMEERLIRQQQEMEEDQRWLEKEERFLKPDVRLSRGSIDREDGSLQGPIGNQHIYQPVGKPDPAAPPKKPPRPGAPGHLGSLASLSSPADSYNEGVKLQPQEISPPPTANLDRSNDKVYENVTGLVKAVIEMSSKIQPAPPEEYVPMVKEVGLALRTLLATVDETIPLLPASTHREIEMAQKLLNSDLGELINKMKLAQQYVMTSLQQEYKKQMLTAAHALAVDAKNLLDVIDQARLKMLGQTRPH

[8] = biological target: Protein kinase C alpha type (Homo sapiens, UniProt P17252); assay: Inhibition of PKCalpha
MDA-MB-231 [9] = assay: Antitumor activity against human MDA231 cells xenografted in SCID mouse assessed as tumor growth inhibition at 60 mg/kg, ip administered 3 times a week for a total of 9 doses measured on day 40; format: functional, organism-based; set-up: dose 60 mg/kg
Outline: (§1)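 Female SCID mice, 6 per group, given 1.5 million MDA-231-M2 cells into the mammary fat pad. Once tumours were palpable, vehicle or compound was given at 60 mg/kg IP 3 times weekly for 9 injections. Mice sacrificed on day 40. Lungs fixed in 10% Bouin's and surface metastases counted by stereomicroscope. Primary tumour volume also recorded. Groups compared to vehicle by unpaired Student t test.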

Mus musculus [10] = assay: Toxicity in SCID mouse xenografted with human MDA231 cells assessed as body weight loss at 60 mg/kg, ip administered 3 times a week for a total of 9 doses; format: organism-based; set-up: dose 60 mg/kg, route intraperitoneal; conditions: in vivo
Mus musculus [11] = assay: Apparent toxicity in SCID mouse xenografted with human MDA231 cells at 60 mg/kg, ip administered 3 times a week for a total of 9 doses; format: organism-based; set-up: dose 60 mg/kg, route intraperitoneal; conditions: in vivo
Cancer cell lines = assay: Antitumor activity against human MDA231 cells xenografted in SCID mouse assessed as inhibition of lung metastases of cancer cells at 60 mg/kg, ip administered 3 times a week for a total of 9 doses measured on day 40 by stereomicroscopic analysis; format: functional, organism-based; set-up: dose 60 mg/kg; outline: as §1
MDA-MB-231 [12] = assay: Cytotoxicity against human MDA231 cells at 50 uM; format: functional, cell-based
MDA-MB-231 [13] = assay: Antiangiogenic activity in human MDA231 cells assessed as inhibition of cell migration at 10 uM after 12 to 24 hrs by wound healing migration assay; format: functional, cell-based
Outline: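 MDA-231 cells grown on coverslips for 24 h, wounded by scraping with a micropipette tip, washed, then kept in fresh medium at 37 °C with compound at 10 μM final or DMSO. Photographed at 12 and 24 h. Remaining wound area measured. DMSO set to 0% inhibition. Mean ± SD of five independent experiments.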

MDA-MB-231 [14] = assay: Antiinvasive activity in human MDA231 cells at 10 uM after 48 hrs by Matrigel matrix assay; format: functional
Outline: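 Serum-starved MDA-231 cells (30,000) placed with or without compound (10 μM) in the upper compartment of 8-µm Matrigel-coated Boyden chambers. Lower compartment held DMEM 0.2% BSA with 10% serum. Invasion ran 48 h, then invaded cells were fixed, stained and counted under a 40× objective. DMSO normalized to 0% inhibition. Mean ± SD, five experiments.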

Focal adhesion kinase 1 [15] = biological target: T3, Focal adhesion kinase 1; assay: Inhibition of FAK phosphorylation in EGF-stimulated human MDA231 cells using [gamma32P]ATP as substrate at 50 uM after 2 hrs by scintillation counting; format: cell-based
Outline: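 MDA231 cells serum-starved overnight, treated with compound for 2 h, then stimulated with 20 ng/mL EGF for 30 min. Lysates immunoprecipitated with polyclonal anti-FAK. The immunocomplex was assayed in Hepes/MgCl2/MnCl2 buffer with 3 μCi/nmol [γ-32P]-ATP. Reactions stopped by boiling in SDS sample buffer. Bands excised after SDS-PAGE and counted by scintillation. Figure legend gives N = 4.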

O=C(CCCn1[se]c2ccccc2c1=O)N[C@@H]1O[C@H](CO)[C@@H](O)[C@H](O)[C@H]1O showed an inhibition [1] of 60%, an inhibition [2] of 0% and an inhibition [3] of 0%. The inhibition [4] was 0%, the inhibition [5] was 0% and the pIC50 [6] was 6.06. For the same compound, the pIC50 (Focal adhesion kinase 1 [7]) was 6.02 and the pIC50 [8] was 6.14.

With CC(=O)OC[C@H]1O[C@@H](O[C@H]2[C@H](OC(C)=O)[C@@H](OC(C)=O)[C@H](n3[se]c4ccccc4c3=O)O[C@@H]2COC(C)=O)[C@H](OC(C)=O)[C@@H](OC(C)=O)[C@H]1OC(C)=O the “growth inhibition (GI)” value (MDA-MB-231 [9]) was “Active”, the Activity (Mus musculus [10]) was “Non-toxic” and the Activity (Mus musculus [11]) was “Non-toxic”. The inhibition (Cancer cell lines) was “Active”, the inhibition [1] was 63% and the inhibition [2] was 0%. The inhibition [3] was 0%, the inhibition [4] was 0% and the inhibition [5] was 0%. For the same compound, the Activity (MDA-MB-231 [12]) was “Active”.

In the case of CC(=O)OC[C@H]1O[C@@H](NC(=O)CCCn2[se]c3ccccc3c2=O)[C@H](OC(C)=O)[C@@H](OC(C)=O)[C@@H]1OC(C)=O, the inhibition [1] was 67%, the inhibition [2] was 0% and the inhibition [3] was 0%. It also gave an inhibition [4] of 0%, an inhibition [5] of 0% and a pIC50 [6] of 6.10. It also gave a pIC50 (Focal adhesion kinase 1 [7]) of 6.04 and a pIC50 [8] of 6.13.

With O=c1c2ccccc2[se]n1-c1ccccc1 [EBSELEN] the inhibition (MDA-MB-231 [13]) was “inactive”, the Activity (MDA-MB-231 [14]) was “inactive” and the “growth inhibition (GI)” value (MDA-MB-231 [9]) was “inactive”. The Activity (Mus musculus [10]) was “Non-toxic”, the Activity (Mus musculus [11]) was “Non-toxic” and the inhibition (Cancer cell lines) was “inactive”. It also gave an inhibition [1] of 22%, an inhibition [2] of 0% and an inhibition [3] of 0%. The inhibition [4] was 0%, the inhibition [5] was 0% and the inhibition (Focal adhesion kinase 1 [15]) was “inactive”.
